Reference: ChEMBL document CHEMBL3232916, “1-(4-Methoxyphenyl)-5-(3,4,5-trimethoxyphenyl)-1H-1,2,4-triazole-3-carboxamides: synthesis, molecular modeling, evaluation of their anti-inflammatory activity and ulcerogenicity” (Eur J Med Chem, 2014)

How the values were obtained:
Rattus norvegicus [1] = test: Antiinflammatory activity in albino rat assessed as inhibition of carrageenan-induced paw edema at 0.28 mmol/kg, po administered 30 mins before carrageenan challenge measured after 1 hr relative to control; format: functional
Method in brief: (§1)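 Male albino rats, n = 4 per group. Dosed orally as a suspension in 0.5% w/v CMC in water; controls received CMC alone. 0.1 mL of freshly prepared 1% carrageenan in saline was injected subplantar into the right hind paw 30 min after dosing, with saline in the left paw. Right paw thickness was read by Vernier caliper before and at 1–5 h. Result is % decrease in edema vs control, mean ± S.E.M.; one-way ANOVA.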

Rattus norvegicus [2] = test: Antiinflammatory activity in albino rat assessed as inhibition of carrageenan-induced paw edema at 0.28 mmol/kg, po administered 30 mins before carrageenan challenge measured after 2 hrs relative to control; format: functional; method in brief: as §1
Rattus norvegicus [3] = test: Antiinflammatory activity in albino rat assessed as inhibition of carrageenan-induced paw edema at 0.28 mmol/kg, po administered 30 mins before carrageenan challenge measured after 3 hrs relative to control; format: functional; method in brief: as §1
Rattus norvegicus [4] = test: Antiinflammatory activity in albino rat assessed as inhibition of carrageenan-induced paw edema at 0.28 mmol/kg, po administered 30 mins before carrageenan challenge measured after 4 hrs relative to control; format: functional; method in brief: as §1
Rattus norvegicus [5] = test: Antiinflammatory activity in albino rat assessed as inhibition of carrageenan-induced paw edema at 0.28 mmol/kg, po administered 30 mins before carrageenan challenge measured after 5 hrs relative to control; format: functional; method in brief: as §1
Rattus norvegicus [6] = test: Ulcerogenic effect in albino rat assessed as ulcer index at 0.28 mmol/kg, po; format: toxicity, organism-based; conditions: in vivo
Method in brief: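 Rat gastric ulcers were graded by area: level I <1 mm², level II 1–3 mm², level III >3 mm². Ulcer index = 1×(level I count) + 2×(level II) + 3×(level III). Reported as mean ± S.E.M., n = 4.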

Rattus norvegicus [7] = test: Ulcerogenic effect in albino rat assessed as loss of mucosal membrane using hematoxylin and eosin staining at 0.28 mmol/kg, po by light microscopic analysis; format: toxicity, organism-based; conditions: in vivo
Method in brief: (§2)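 Stomach sections were dewaxed through graded alcohols to water and stained with haematoxylin for 5–7 min. They were differentiated 5–10 s in 1% HCl in 70% alcohol, then stained with 1% eosin for 10 min, with tap-water washes between steps. The sections were then examined by light microscopy for mucosal and glandular changes.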

Rattus norvegicus [8] = test: Ulcerogenic effect in albino rat assessed as capillary inflammatory cells using hematoxylin and eosin staining at 0.28 mmol/kg, po by light microscopic analysis; format: toxicity, organism-based; conditions: in vivo; method in brief: as §2
Rattus norvegicus [9] = test: Ulcerogenic effect in albino rat assessed as apoptotic glandular epithelial cells using hematoxylin and eosin staining at 0.28 mmol/kg, po by light microscopic analysis; format: toxicity, organism-based, Epithelial cell; conditions: in vivo; method in brief: as §2
Rattus norvegicus [10] = test: Antiinflammatory activity in albino rat assessed as inhibition of carrageenan-induced paw edema at 0.28 mmol/kg, po administered 30 mins before carrageenan challenge measured after 3 hrs relative to indomethacin; format: functional; conditions: read-out: INH
Method in brief: (§3)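 Calculated from the 3 h % edema inhibition in carrageenan paw edema (male albino rats, oral dosing in 0.5% CMC 30 min before 1% carrageenan subplantar injection). Expressed as % of the inhibition given by the reference drug in the same assay.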

Rattus norvegicus [11] = test: Antiinflammatory activity in albino rat assessed as inhibition of carrageenan-induced paw edema at 0.28 mmol/kg, po administered 30 mins before carrageenan challenge measured after 3 hrs relative to celecoxib; format: functional; conditions: read-out: INH; method in brief: as §3
Rattus norvegicus [12] = test: Ulcerogenic effect in albino rat assessed as morphology using hematoxylin and eosin staining at 0.28 mmol/kg, po by light microscopic analysis; format: toxicity, organism-based; conditions: in vivo; method in brief: as §2

| SMILES | inhibition in vivo at 280 µmol/kg (Rattus norvegicus [1]) | inhibition in vivo at 280 µmol/kg (Rattus norvegicus [2]) | inhibition in vivo at 280 µmol/kg (Rattus norvegicus [3]) | inhibition in vivo at 280 µmol/kg (Rattus norvegicus [4]) | inhibition in vivo at 280 µmol/kg (Rattus norvegicus [5]) | UI (Rattus norvegicus [6]) | Activity (Rattus norvegicus [7]) | Activity (Rattus norvegicus [8]) | Activity (Rattus norvegicus [9]) | paw edema inhibition relative to indomethacin at 280 µmol/kg (Rattus norvegicus [10]) | paw edema inhibition relative to celecoxib at 280 µmol/kg (Rattus norvegicus [11]) | Activity (Rattus norvegicus [12]) |
| --- | --- | --- | --- | --- | --- | --- | --- | --- | --- | --- | --- | --- |
| COc1ccc2c(c1)c(CC(=O)O)c(C)n2C(=O)c1ccc(Cl)cc1 [INDOMETHACIN] | 55% | 68% | 78% | 81% | 86% | 41 | Toxic | Toxic | Toxic | – | – | – |
| COc1ccc(-n2nc(C(=O)Nc3ccccc3C)nc2-c2cc(OC)c(OC)c(OC)c2)cc1 | 19% | 30% | 50% | 46% | 47% | 1.5 | – | – | – | 64% | 74% | Non-toxic |
